Screens deposited in PubChem by The Scripps Research Institute Molecular Screening Center.
NPY Y2 blocker – blocks the human neuropeptide Y Y2 receptor | P49146 | NPY-Y2 expressing cells, antagonist mode | inhibition, % at 2.7 µM | 140,000 compounds, 0.99% hits;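 also: 0% = vehicle with agonist challenge and 100% = reference antagonist with challenge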
NPY-Y1 PAM-ag – potentiators or agonists of human neuropeptide Y receptor Y1; P25929; NPY-Y1 expressing cells, potentiator/agonist activation; activation, % at 3.6 µM; 220,000 compounds, 0.37% hits; in the data active = activation above about 33%, passing the limit was not always enough;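 also: cells stimulated with NPY at EC10 then isoproterenol at EC100; 0% = low agonist plus stimulus and 100% = saturating agonist plus stimulus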
Target sequence (P25929 whole entry, looked up): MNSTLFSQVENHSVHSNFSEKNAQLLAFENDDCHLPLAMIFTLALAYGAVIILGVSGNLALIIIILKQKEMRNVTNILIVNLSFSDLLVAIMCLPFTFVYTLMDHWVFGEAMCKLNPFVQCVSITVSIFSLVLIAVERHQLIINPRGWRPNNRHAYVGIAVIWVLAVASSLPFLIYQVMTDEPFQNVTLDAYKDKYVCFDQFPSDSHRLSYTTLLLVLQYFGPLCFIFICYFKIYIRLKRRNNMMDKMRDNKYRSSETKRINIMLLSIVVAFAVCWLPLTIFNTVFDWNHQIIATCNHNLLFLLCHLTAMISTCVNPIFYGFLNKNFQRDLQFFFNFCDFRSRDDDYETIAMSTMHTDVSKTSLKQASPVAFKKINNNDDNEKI
NPY-Y1 antag – antagonists of human neuropeptide Y receptor Y1. P25929. HEK293-CNG Y1 cells, membrane potential fluorescence; NPY at EC95, then isoproterenol. inhibition, % at 3.6 µM. 200,000 compounds, 1% hits. AID 1040;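 active = inhibition above the campaign mean inhibition of all tested compounds plus 3 SD, cut at about 20% in these data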;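 also: 0% = DMSO wells given NPY plus isoproterenol and 100% = isoproterenol alone without NPY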
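Test system: HEK293 cells co-expressing NPY Y1 receptor and cyclic-nucleotide gated channel; Also added: NPY (25 nM), isoproterenol (1 µM), Ro 20-1724 (25 µM); Compound dosing: one concentration, 3.6 µM, in 0.4% DMSO; Timing: dye 3 h, compound 60 min room temperature, stimulation 45 min; Technique: Membrane-potential fluorescent dye readout.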
NPY-Y2 PAM-ag – human NPY-Y2 potentiation or agonism, primary screen. activation, % at 3.6 µM. cells expressing NPY-Y2, potentiator/agonist read-out. 220,000 compounds, 0.45% hits. P49146; in the data active = activation above about 27%;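 also: cells stimulated with NPY near EC25 plus isoproterenol at EC100; 0% = vehicle plus submaximal agonist and 100% = vehicle plus saturating agonist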
NPY1 antag conf – human NPY-Y1 antagonism, confirmation. 1,200 compounds, 21% hits. HEK293-CNG NPY-Y1, membrane potential fluorescence, cAMP; NPY challenge against isoproterenol-raised cAMP. inhibition, % at 3.6 µM. shares compounds with NPY-Y1 antag; in the data active = inhibition above about 20%;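 also: 0% = vehicle with agonist plus stimulus and 100% = stimulus alone without agonist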
NPY2 antag ctr – human NPY-Y2 antagonism in NPY-Y1 counter-screen | shares compounds with NPY-Y1 antag | HEK293 NPY-Y2 CNG membrane potential fluorescence; cells given NPY, then isoproterenol | inhibition, % at 3.6 µM | 1,200 compounds, 28% hits | AID 1255;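 also: 0% = DMSO with agonist challenge and 100% = reference antagonist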
An asterisk follows results filed as active. Most compounds without a hit are left out; they make up all but 1.8% or so of the library. Rule as the data show it, unless noted: active = inhibition above about 17%; inactive = the rest.

`Cn1c(=O)c2c(nc(NN=C3CCCC3)n2C)n(C)c1=O` gave NPY-Y1 PAM-ag 3 and NPY-Y2 PAM-ag -15.
For COc1ccc2c(c1)C(C)=CC(C)(C)N2C(=O)CSc1nnc(-c2ccc(C)cc2)o1 the results were NPY Y2 blocker 16, NPY-Y1 PAM-ag -46, NPY-Y1 antag 23*, NPY-Y2 PAM-ag -36, NPY1 antag conf 12 and NPY2 antag ctr 11.
`Clc1ccc2nc(N3CCNCC3)nc(-c3ccccc3)c2c1` gave NPY Y2 blocker 8, NPY-Y1 PAM-ag -80, NPY-Y1 antag 26*, NPY-Y2 PAM-ag -10, NPY1 antag conf 19 and NPY2 antag ctr 20*.
For Cc1cc(=O)nc2c3ccccc3n(CC(=O)Nc3ccccc3Br)n12 the results were NPY-Y1 PAM-ag -1 and NPY-Y2 PAM-ag -19.
For O=C(O)CSc1nc(-c2ccccc2)nc2c1oc1ccccc12 the results were NPY Y2 blocker 9, NPY-Y1 PAM-ag 10, NPY-Y1 antag 23*, NPY-Y2 PAM-ag -13, NPY1 antag conf 5 and NPY2 antag ctr 7.
Screening Cc1ccc2nc(NC(=O)CC3Oc4ccccc4NC3=O)sc2c1 (stereo unspecified) returned NPY-Y1 PAM-ag 19 and NPY-Y2 PAM-ag 10.
`COc1ccc(OC)c(Nc2cc(-c3ccccc3)nc(N)n2)c1` gave NPY Y2 blocker 7, NPY-Y1 PAM-ag -33, NPY-Y1 antag 42*, NPY-Y2 PAM-ag -7, NPY1 antag conf 2 and NPY2 antag ctr 13.
For CCC(=O)N1CCN(c2ccccc2NC(=O)COc2cccc(C)c2)CC1 the results were NPY Y2 blocker 12, NPY-Y1 PAM-ag -56, NPY-Y1 antag 20*, NPY-Y2 PAM-ag -3, NPY1 antag conf 11 and NPY2 antag ctr 12.
CCOC(=O)C1(Cc2cccc(OC)c2)CCN(Cc2cccn2-c2ccccn2)CC1 was read as NPY-Y1 PAM-ag -30, NPY-Y1 antag 29*, NPY-Y2 PAM-ag -30, NPY1 antag conf 17 and NPY2 antag ctr 16.
Screening COc1cc2cc(C)nc(Cc3cccc4ccccc34)c2cc1OC returned NPY Y2 blocker 16, NPY-Y1 PAM-ag -35, NPY-Y1 antag 27*, NPY-Y2 PAM-ag -39, NPY1 antag conf 9 and NPY2 antag ctr 13.
CCN(CC)CC(=O)Nc1sc2c(c1C(=O)c1ccccc1OC)CCC2 was read as NPY-Y1 PAM-ag 16, NPY-Y1 antag 23*, NPY-Y2 PAM-ag 11, NPY1 antag conf 13 and NPY2 antag ctr 2.
For Cc1ccc(C)c(NC(=S)NCc2ccc3c(c2)OCO3)c1 the results were NPY Y2 blocker 11, NPY-Y1 PAM-ag -15, NPY-Y1 antag 8 and NPY-Y2 PAM-ag -23.
COc1cccc(N2CCN(c3ncnc4c3[nH]c3ccccc34)CC2C)c1 (stereo unspecified) was read as NPY Y2 blocker 11, NPY-Y1 PAM-ag 28, NPY-Y1 antag 6 and NPY-Y2 PAM-ag 2.
C=C(C)CSc1nnc(-c2cccc(S(=O)(=O)N(C)C)c2)n1-c1cc(OC)ccc1OC was read as NPY Y2 blocker 15, NPY-Y1 PAM-ag -18, NPY-Y1 antag 26*, NPY-Y2 PAM-ag -1, NPY1 antag conf 11 and NPY2 antag ctr 10.
`CCC/C=C(\CCC)C(NC(=O)OCC(C)C)c1ccc(C(=O)OC)cc1` (stereo unspecified) gave NPY Y2 blocker 14, NPY-Y1 PAM-ag -41, NPY-Y1 antag 22*, NPY-Y2 PAM-ag -7, NPY1 antag conf 27* and NPY2 antag ctr 26*.
For Cc1ccc2nc3c(c(C(=O)O)c2c1)CCC3 the results were NPY Y2 blocker 8, NPY-Y1 PAM-ag -38, NPY-Y1 antag 22*, NPY-Y2 PAM-ag -2, NPY1 antag conf 5 and NPY2 antag ctr 11.
Cc1ccc(C)c(N2CCN(C(=O)C(Cc3ccccc3)n3cccc3)CC2)c1 (stereo unspecified) was read as NPY Y2 blocker 13, NPY-Y1 PAM-ag -23, NPY-Y1 antag 25*, NPY-Y2 PAM-ag -27, NPY1 antag conf 11 and NPY2 antag ctr 15.
`Cc1ccccc1OCCN(C#N)c1nc(N(C)C)nc(N(C)C)n1` gave NPY-Y1 PAM-ag -51, NPY-Y1 antag 28*, NPY-Y2 PAM-ag -28, NPY1 antag conf 12 and NPY2 antag ctr 19*.
COc1cc2cc(C(=O)O)n(C)c2c(OC)c1OC was read as NPY Y2 blocker 8, NPY-Y1 PAM-ag -12, NPY-Y1 antag 25*, NPY-Y2 PAM-ag 3, NPY1 antag conf 4 and NPY2 antag ctr 3.
`c1ccc(CN(Cc2cccs2)C(c2cccs2)c2nnnn2C2CCCC2)cc1` (stereo unspecified) gave NPY Y2 blocker 16, NPY-Y1 PAM-ag -15, NPY-Y1 antag 21*, NPY-Y2 PAM-ag -18, NPY1 antag conf 17 and NPY2 antag ctr 6.
For COc1ccccc1N1CCN(C(=O)C2c3ccccc3Oc3ccccc32)CC1 the results were NPY Y2 blocker 14, NPY-Y1 PAM-ag 2, NPY-Y1 antag 23*, NPY-Y2 PAM-ag 4, NPY1 antag conf 7 and NPY2 antag ctr 12.
For CCc1ccc(OCCOCC(O)CNC(C)(C)C)cc1 (stereo unspecified) the results were NPY Y2 blocker 4, NPY-Y1 PAM-ag 6, NPY-Y1 antag 0 and NPY-Y2 PAM-ag 11.
For OCCN1CCN(c2nc(NCc3ccco3)c3ccccc3n2)CC1 the results were NPY Y2 blocker 7, NPY-Y1 PAM-ag -40, NPY-Y1 antag 12 and NPY-Y2 PAM-ag -19.
`CC(Sc1c[nH]c2ccccc12)C(=O)O` (stereo unspecified) gave NPY Y2 blocker 10, NPY-Y1 PAM-ag -42, NPY-Y1 antag 28*, NPY-Y2 PAM-ag -16, NPY1 antag conf 5 and NPY2 antag ctr 4.
For COc1ccccc1/C=C/C(=O)OCC(=O)NCCC1=CCCCC1 the results were NPY-Y1 PAM-ag -29, NPY-Y1 antag 10 and NPY-Y2 PAM-ag -19.
`CCc1noc(C)c1C(=O)Nc1nc(-c2cc(C)ccc2C)c(C)s1` gave NPY Y2 blocker 1, NPY-Y1 PAM-ag 4, NPY-Y1 antag -2 and NPY-Y2 PAM-ag -15.
Screening CS(=O)(=O)N1CCN(c2ccccc2NC(=O)Cc2ccccc2)CC1 returned NPY Y2 blocker 9, NPY-Y1 PAM-ag -22, NPY-Y1 antag 7 and NPY-Y2 PAM-ag -3.
Screening CCOc1ccc(CN2CCN(Cc3cccn3-c3nccs3)CC2CCO)cc1 (stereo unspecified) returned NPY-Y1 PAM-ag -26 and NPY-Y2 PAM-ag -21.
Cc1cc(C)c2sc(N(CCN(C)C)C(=O)c3c(F)cccc3F)nc2c1 was read as NPY-Y1 PAM-ag -7, NPY-Y1 antag -6 and NPY-Y2 PAM-ag -4.
Screening CCOC(=O)Cn1c(=O)oc2cc(S(=O)(=O)NCCc3ccc(C)cc3)ccc21 returned NPY Y2 blocker 13, NPY-Y1 PAM-ag -10, NPY-Y1 antag 3 and NPY-Y2 PAM-ag -13.
For COc1ccc(Cc2nnc(NS(=O)(=O)c3ccc(Cl)cc3)s2)cc1OC the results were NPY-Y1 PAM-ag -9, NPY-Y1 antag 6 and NPY-Y2 PAM-ag -19.
O=C1C2CC=CCC2C(=O)N1c1ccc(NCCc2ccc(Cl)cc2)c([N+](=O)[O-])c1 (stereo unspecified) was read as NPY Y2 blocker -4, NPY-Y1 PAM-ag 5, NPY-Y1 antag 2 and NPY-Y2 PAM-ag 17.
